The full list was thinned out, with hits kept by preference.
T cruzi repl – inhibitors of intracellular T. cruzi growth, primary screen, luminescence, NIH3T3 host cells; T. cruzi beta-gal in NIH3T3, 90 h; 1.4% of 300,000 active; inhibition, % (concentration not given with the values); AID 1885, 2009;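 active = mean inhibition across valid replicates above about 55%, limit read from the data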;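 note: signal also drops with host cell toxicity which is not excluded here; 0% = plate median of DMSO wells and 100% = zero luminescence signal; higher percent means less beta-gal luminescence so fewer parasites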
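Test system: β-gal T. cruzi (Tulahuen C4) inside NIH/3T3 cells / Quantity: 5,000 cells/well / Measured by: luminescence from GalScreen with 0.05% NP40, read after 60 min / Medium: DMEM plus 2% FBS / Measure: parasite load inhibition, % / Reagent: Tulahuen C4 trypomastigotes, 5000/well / Schedule: co-culture of at least 90 h after 3 h attachment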
CHOP inh – inhibitors of CHOP promoter induction, primary screen, cell-based, unfolded protein response, luciferase reporter. inhibition, % at 10 µM. 3.8% of 220,000 active. CHO-K1 CHOP-promoter luciferase, tunicamycin-induced, 15-18 h;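 active = compounds that reduced the stress-induced luciferase reporter signal by more than about 70% of percent inhibition, limit read from the data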;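 note: 0% = tunicamycin plus vehicle and 100% = wells without tunicamycin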
CHOP UPR activ – activators of apoptotic CHOP UPR arm, primary screen, cell-based, CHO-CHOP luciferase reporter, luminescence, uHTS; UPR activation; percent of tunicamycin response over DMSO baseline; activation, % at 10 µM; 0.34% of 330,000 active;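 active = at 10 µM dose, activation of 40% or more, normalized to positive control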;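 note: 100% = tunicamycin at 10 µg/mL and 0% = DMSO alone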
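Evaluation: % reporter activation, DMSO baseline versus tunicamycin full activation; System: CHO-CHOP luciferase reporter cell line; Input: 500 cells/well; Incubation: 6 h compound treatment, 37 °C; Measured by: Steady-Glo luciferase luminescence; Dosing: one dose, 10 µM in 0.5% DMSO; Buffer or medium: F12 medium, 10% FBS; Benchmarks: positive tunicamycin 10 µg/mL, negative DMSO alone.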
Dynein cargo inh – inhibitors of GR-EGFP nuclear translocation, primary screen, dynein cargo transport inhibitor project, imaging, high-content, 3617.4 mouse cells; test concentration mostly 20 µM; stimulated with dexamethasone, 1 µM; active compounds read low; z-score, hits read low; 0.47% of 220,000 active;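 active = plate z-score of nuclear minus cytoplasmic receptor signal below a set negative limit, without overly bright fluorescence or cell loss, cut at about -3.5 in these data, passing the limit was not always enough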;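 note: z-score of nuclear minus cytoplasmic ring GR-EGFP intensity difference per well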
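Medium: Induction medium lacking tetracycline, stripped serum | Probe or stimulus: 1.0 µM final dexamethasone stimulus | Schedule: 48 h induction, then 1 h compound, then 30 min agonist, 37 °C | Signal: Automated 10x imaging of fixed Hoechst-stained cells | Evaluation: Per-cell GR-EGFP intensity, nucleus versus surrounding cytoplasmic ring, well-averaged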
UPR XBP1 act – activators of adaptive XBP1 UPR arm, primary screen, cell-based, CHO-XBP1 luciferase reporter, luminescence, uHTS; IRE1-XBP1 UPR activation; percent of tunicamycin response, DMSO as zero; activation, % at 20 µM; 0.33% of 330,000 active; AID 463104, 2010;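 active = versus positive control, 20 µM dose yields 30% or more activation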;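 note: 100% = tunicamycin at 10 µg/mL and 0% = DMSO only wells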
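Assay system: CHO-XBP1 luciferase reporter cells; Schedule: 6 h treatment, 37 °C; Detection: glow luminescence from Steady-Glo reagent; Benchmarks: high control tunicamycin 10 µg/mL final, low control DMSO vehicle only.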
L major viab – Leishmania major promastigote growth inhibition, primary screen; Leishmania major promastigotes, resazurin fluorescence viability; inhibition, % at 10 µM; 9% of 200,000 active; AID 1063, 2008; in the data active = inhibition above about 50%;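 note: promastigotes grown with compound for 44 hours at 28 °C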
The depositor's hits bear a star; ? = inconclusive; / = no result given.

SMILES | T cruzi repl | CHOP inh | CHOP UPR activ | Dynein cargo inh | UPR XBP1 act | L major viab
CC1CCCN(CCOCCOc2ccc(Cl)cc2Br)C1 (configuration not stated) | ? | -18 | -1 | -0.3 | -2 | 98*
O=C(NC(=S)Nc1ccc(Br)cn1)c1cncc(Br)c1 | 13 | 81* | 2 | -0.056 | 7 | -5
Cc1cccc(NC(=O)c2c(O)c3ccccc3n(C)c2=O)c1 | -8 | / | 8 | / | 2 | /
CC(Oc1ccccc1)C(=O)NC1CCN(Cc2ccccc2)CC1 (configuration not stated) | 39 | 6 | 0 | -0.4 | -5 | 91*
O=C(COC(=O)c1cc(Br)ccc1Cl)NC(=O)NCc1ccccc1 | -21 | -6 | -2 | -0.5 | 0 | 10
CCCCOC(=O)C1=C(C)Nc2ncnn2C1c1ccc(OC)c(OC)c1OC (configuration not stated) | 3 | 35 | 3 | -0.82 | 14 | 14
Cc1ccc(N=Nc2c(C)[nH]n(C(N)=S)c2=O)cc1 | -18 | 17 | 4 | 0.31 | 2 | 29
C/C(=N\NC(=O)COc1cccc(Br)c1)c1ccc2c(c1)OCCO2 | / | / | 1 | / | 1 | /
Cc1ccc2cc(C(c3nnnn3Cc3ccccc3)N3CCc4ccccc43)c(=O)[nH]c2c1C (configuration not stated) | 5 | 32 | 0 | -0.34 | 0 | 44
COc1cc(NC(=O)Nc2ccccc2)c(OC)cc1NC(=O)CN1CCCCC1 | 27 | 90* | 2 | 0.74 | -2 | 44
O=C(CSc1ccncc1)Nc1ccc2ccccc2c1 | ? | 26 | 2 | -0.59 | -3 | 91*
O=C(CCc1ccncc1)NC1CCCc2c1cnn2-c1ccc(F)cc1F (configuration not stated) | -8 | / | 0 | / | -1 | /
CC1(C)Cc2c(c(N3CCCC3)nc3sc4c(N5CCN(CCO)CC5)ncnc4c23)CO1 | / | 27 | 0 | 3.9 | 5 | 74*
c1ccc(-c2nc3ccccc3o2)nc1 | -3 | -2 | 1 | 0.1 | 9 | 1
Clc1ccccc1Cc1noc(CN2CCN3CCCC3C2)n1 (configuration not stated) | 25 | 10 | 1 | 0.72 | 1 | 75*
O=C(NC1CCCN(CCc2ccccc2)C1)C1CCCC1 (configuration not stated) | 55* | / | -1 | / | -6 | /
CCOc1ccccc1NC(=O)C1CCN(S(=O)(=O)c2c(C)noc2C)CC1 | 2 | -11 | -1 | 3.3 | -3 | 98*
Nc1nonc1C(=O)NCCNCc1ccccc1OCc1ccccc1F | 10 | 41 | -1 | 1.3 | -1 | 14
Cc1nccn1-c1cc(C(C)(C)C)nc2c(-c3ccccc3)cnn12 | -11 | 80* | 2 | -0.49 | 0 | 67*
COc1ccc2nc(NC(=O)CSc3nnnn3C3CCCCC3)sc2c1 | 14 | 1 | 0 | 3.1 | 0 | 4
COc1ccc(C(O)C(CN2CCOCC2)c2ccccc2)cc1F (configuration not stated) | 5 | 5 | -2 | 3.4 | -1 | 86*
CC(=O)C1=C(C)Nc2ncnn2C1c1cccc(Br)c1 (configuration not stated) | -11 | / | -1 | / | -6 | /
COc1ccc(CN(CC(=O)NCc2ccco2)C(=O)CNS(=O)(=O)c2ccc(C)cc2)cc1 | -4 | / | 0 | / | -2 | /
Cc1cc(Cl)ccc1NC(=O)CSc1n[nH]c(N)n1 | / | / | -2 | / | 1 | /
CSc1nc2ccccc2n1CC(=O)Nc1ccccc1 | -4 | 21 | -1 | 4.7 | 4 | 0
COc1ccc(CCNC(=O)c2noc(C)c2[N+](=O)[O-])cc1OC | 12 | / | 5 | / | -8 | /
Cc1cc(C)n2nc(-c3sccc3-n3c(C)ccc3C)cc2n1 | / | 76* | 0 | -0.53 | 2 | -1
COc1ccc(-n2c(C)cc(/C=N/Nc3nc(N4CCOCC4)nc(N4CCOCC4)n3)c2C)cc1 | 34 | 10 | 4 | 0.057 | -1 | 98*

Screening data from PubChem.
